From publication PMC6682128 (ACS Omega, 2019)

Experiment: Cytotoxicity assay
Assay type: cell-based
Details: human
Method in brief: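 Replicon cells (Huh5-2, Huh7.5-3a or Huh7.5-4a) were seeded at 10^4 per well and grown 24 h in complete DMEM. They were then exposed for three days to serial dilutions of test compound or DMSO solvent. Lysates were assayed for ATP by chemiluminescence, normalised to Bradford total protein. CC50 was obtained by nonlinear regression against log concentration.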

SMILES | CC50 at 3 days
COC(=O)N[C@H](C(=O)N1CCC[C@H]1C(=O)Nc1ccc(C#CC#Cc2ccc(NC(=O)[C@@H]3CCCN3C(=O)[C@@H](NC(=O)OC)C(C)C)cc2)cc1)C(C)C [1a, Dimethyl((2S,2′S)-((2S,2′S)-(((buta-1,3-diyne-1,4-diylbis(4,1-phenylene))bis(azanediyl))bis(carbonyl))bis(pyrrolidine-2,1-diyl))bis(3-methyl-1-oxobutane-1,2-diyl))dicarbamate] | 11 µM
CCCCOC(=O)N[C@H](C(=O)N1CCC[C@H]1C(=O)Nc1ccc(C#CC#Cc2ccc(NC(=O)[C@@H]3CCCN3C(=O)[C@@H](NC(=O)OCCCC)C(C)C)cc2)cc1)C(C)C [1c, Dibutyl((2S,2′S)-((2S,2′S)-(((buta-1,3-diyne-1,4-diylbis(4,1-phenylene))bis(azanediyl))bis(carbonyl))bis(pyrrolidine-2,1-diyl))bis(3-methyl-1-oxobutane-1,2-diyl))dicarbamate] | > 20 µM
CC(C)COC(=O)N[C@H](C(=O)N1CCC[C@H]1C(=O)Nc1ccc(C#CC#Cc2ccc(NC(=O)[C@@H]3CCCN3C(=O)[C@@H](NC(=O)OCC(C)C)C(C)C)cc2)cc1)C(C)C [1d, Diisobutyl((2S,2′S)-((2S,2′S)-(((buta-1,3-diyne-1,4-diylbis(4,1-phenylene))bis(azanediyl))bis(carbonyl))bis(pyrrolidine-2,1-diyl))bis(3-methyl-1-oxobutane-1,2-diyl))dicarbamate] | > 10 µM
CCOC(=O)N[C@@H](CC(C)C)C(=O)N1CCC[C@H]1C(=O)Nc1ccc(C#CC#Cc2ccc(NC(=O)[C@@H]3CCCN3C(=O)[C@H](CC(C)C)NC(=O)OCC)cc2)cc1 [1f, Diethyl((2S,2′S)-((2S,2′S)-(((buta-1,3-diyne-1,4-diylbis(4,1-phenylene))bis(azanediyl))bis(carbonyl))bis(pyrrolidine-2,1-diyl))bis(4-methyl-1-oxopentane-1,2-diyl))dicarbamate] | > 10 µM
CCCCOC(=O)N[C@@H](CC(C)C)C(=O)N1CCC[C@H]1C(=O)Nc1ccc(C#CC#Cc2ccc(NC(=O)[C@@H]3CCCN3C(=O)[C@H](CC(C)C)NC(=O)OCCCC)cc2)cc1 [1g, Dibutyl((2S,2′S)-((2S,2′S)-(((buta-1,3-diyne-1,4-diylbis(4,1-phenylene))bis(azanediyl))bis(carbonyl))bis(pyrrolidine-2,1-diyl))bis(4-methyl-1-oxopentane-1,2-diyl))dicarbamate] | > 10 µM
CCOC(=O)N[C@H](C(=O)N1CCC[C@H]1C(=O)Nc1ccc(C#CC#Cc2ccc(NC(=O)[C@@H]3CCCN3C(=O)[C@@H](NC(=O)OCC)C(C)CC)cc2)cc1)C(C)CC (stereo partly drawn) [1h, Diethyl((2S,2′S)-((2S,2′S)-(((buta-1,3-diyne-1,4-diylbis(4,1-phenylene))bis(azanediyl))bis(carbonyl))bis(pyrrolidine-2,1-diyl))bis(3-methyl-1-oxopentane-1,2-diyl))dicarbamate] | > 10 µM
CCCCOC(=O)N[C@H](C(=O)N1CCC[C@H]1C(=O)Nc1ccc(C#CC#Cc2ccc(NC(=O)[C@@H]3CCCN3C(=O)[C@@H](NC(=O)OCCCC)C(C)CC)cc2)cc1)C(C)CC (stereo partly drawn) [1i, Dibutyl((2S,2′S)-((2S,2′S)-(((buta-1,3-diyne-1,4-diylbis(4,1-phenylene))bis(azanediyl))bis(carbonyl))bis(pyrrolidine-2,1-diyl))bis(3-methyl-1-oxopentane-1,2-diyl))dicarbamate] | > 10 µM
CCOC(=O)N[C@H](C(=O)N1CCC[C@@H]1C(=O)Nc1ccc(C#CC#Cc2ccc(NC(=O)[C@H]3CCCN3C(=O)[C@@H](NC(=O)OCC)C(C)C)cc2)cc1)C(C)C [1j, Diethyl((2S,2′S)-((2R,2′R)-(((buta-1,3-diyne-1,4-diylbis(4,1-phenylene))bis(azanediyl))bis(carbonyl))bis(pyrrolidine-2,1-diyl))bis(3-methyl-1-oxobutane-1,2-diyl))dicarbamate] | > 10 µM
CCOC(=O)N[C@@H](C(=O)N1CCC[C@@H]1C(=O)Nc1ccc(C#CC#Cc2ccc(NC(=O)[C@H]3CCCN3C(=O)[C@H](NC(=O)OCC)C(C)C)cc2)cc1)C(C)C [1k, Diethyl((2R,2′R)-((2R,2′R)-(((buta-1,3-diyne-1,4-diylbis(4,1-phenylene))bis(azanediyl))bis(carbonyl))bis(pyrrolidine-2,1-diyl))bis(3-methyl-1-oxobutane-1,2-diyl))dicarbamate] | > 10 µM
CCOC(=O)N[C@@H](CC(C)C)C(=O)N1CCC[C@@H]1C(=O)Nc1ccc(C#CC#Cc2ccc(NC(=O)[C@H]3CCCN3C(=O)[C@H](CC(C)C)NC(=O)OCC)cc2)cc1 [1l, Diethyl((2S,2′S)-((2R,2′R)-(((buta-1,3-diyne-1,4-diylbis(4,1-phenylene))bis(azanediyl))bis(carbonyl))bis(pyrrolidine-2,1-diyl))bis(4-methyl-1-oxopentane-1,2-diyl))dicarbamate] | > 10 µM
CCOC(=O)N[C@H](CC(C)C)C(=O)N1CCC[C@@H]1C(=O)Nc1ccc(C#CC#Cc2ccc(NC(=O)[C@H]3CCCN3C(=O)[C@@H](CC(C)C)NC(=O)OCC)cc2)cc1 [1m, Diethyl((2R,2′R)-((2R,2′R)-(((buta-1,3-diyne-1,4-diylbis(4,1-phenylene))bis(azanediyl))bis(carbonyl))bis(pyrrolidine-2,1-diyl))bis(4-methyl-1-oxopentane-1,2-diyl))dicarbamate] | > 10 µM
CCOC(=O)N[C@@H](C(=O)N1CCC[C@H]1C(=O)Nc1ccc(C#CC#Cc2ccc(NC(=O)[C@@H]3CCCN3C(=O)[C@H](NC(=O)OCC)C(C)C)cc2)cc1)C(C)C [1n, Diethyl((2R,2′R)-((2S,2′S)-(((buta-1,3-diyne-1,4-diylbis(4,1-phenylene))bis(azanediyl))bis(carbonyl))bis(pyrrolidine-2,1-diyl))bis(3-methyl-1-oxobutane-1,2-diyl))dicarbamate] | 70.6 µM
CC(C)C[C@H](NC(=O)OCc1ccccc1)C(=O)N1CCC[C@H]1C(=O)Nc1ccc(C#CC#Cc2ccc(NC(=O)[C@@H]3CCCN3C(=O)[C@H](CC(C)C)NC(=O)OCc3ccccc3)cc2)cc1 [1o, Dibenzyl((2S,2′S)-((2S,2′S)-(((buta-1,3-diyne-1,4-diylbis(4,1-phenylene))bis(azanediyl))bis(carbonyl))bis(pyrrolidine-2,1-diyl))bis(4-methyl-1-oxopentane-1,2-diyl))dicarbamate] | > 10 µM
CCC(C)[C@H](NC(=O)OCc1ccccc1)C(=O)N1CCC[C@H]1C(=O)Nc1ccc(C#CC#Cc2ccc(NC(=O)[C@@H]3CCCN3C(=O)[C@@H](NC(=O)OCc3ccccc3)C(C)CC)cc2)cc1 (stereo partly drawn) [1p, Dibenzyl((2S,2′S)-((2S,2′S)-(((buta-1,3-diyne-1,4-diylbis(4,1-phenylene))bis(azanediyl))bis(carbonyl))bis(pyrrolidine-2,1-diyl))bis(3-methyl-1-oxopentane-1,2-diyl))dicarbamate] | > 10 µM
CCOC(=O)N[C@H](C(=O)N1CCC[C@H]1C(=O)Nc1cccc(C#CC#Cc2cccc(NC(=O)[C@@H]3CCCN3C(=O)[C@@H](NC(=O)OCC)C(C)C)c2)c1)C(C)C [2b, Diethyl((2S,2′S)-((2S,2′S)-(((buta-1,3-diyne-1,4-diylbis(3,1-phenylene))bis(azanediyl))bis(carbonyl))bis(pyrrolidine-2,1-diyl))bis(3-methyl-1-oxobutane-1,2-diyl))dicarbamate] | > 200 µM
